Test results taken from ChEMBL document CHEMBL2311271 (Eur J Med Chem, 2013).

What was measured:
[1] = Cytotoxicity against human Blu-87 cells by MTT assay; format: functional, cell-based
Summary of the method: (§1)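 Cells grown in RPMI-1640 with 10% fetal calf serum plus penicillin and streptomycin, 37 °C, 5% CO₂. Compounds in DMSO, final ≤2% (v/v), tested in 96-well cultures with MTT staining. IC₅₀ = concentration cutting optical density 50% versus untreated cells; three replicate wells per point; mean of three independent determinations.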

786-0 = experiment: Cytotoxicity against human 786-0 cells by MTT assay; format: functional, cell-based; summary of the method: as §1
KB = experiment: Cytotoxicity against human KB cells by MTT assay; format: functional, cell-based; summary of the method: as §1
OS-RC-2 = experiment: Cytotoxicity against human OS-RC2 cells by MTT assay; format: functional, cell-based; summary of the method: as §1
769-P = experiment: Cytotoxicity against human 769-P cells by MTT assay; format: functional, cell-based; summary of the method: as §1
HepG2 = experiment: Cytotoxicity against human HepG2 cells by MTT assay; format: functional, cell-based; summary of the method: as §1
HT-29 = experiment: Cytotoxicity against human HT-29 cells by MTT assay; format: functional, cell-based; summary of the method: as §1
SCaBER = experiment: Cytotoxicity against human SCaBER cells by MTT assay; format: functional, cell-based; summary of the method: as §1
Bel-7402 = experiment: Cytotoxicity against human Bel7402 cells by MTT assay; format: functional, cell-based; summary of the method: as §1
BGC-823 = experiment: Cytotoxicity against human BGC823 cells by MTT assay; format: functional, cell-based; summary of the method: as §1
CWR22R = experiment: Cytotoxicity against human 22Rv1 cells by MTT assay; format: functional, cell-based; summary of the method: as §1
Mus musculus = experiment: Neurotoxicity in ip dosed C57BL/6 mouse assessed as tremble, twitch, jumping and supination response; format: toxicity, organism-based; conditions: in vivo
Summary of the method: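 C57BL/6 mice (9–12 weeks, 18–22 g), fasted overnight with water, dosed i.p. with 1.0–500 mg/kg in 0.5% CMC-Na; 10 per group (5 male, 5 female). Watched continuously 2 h for tremor, twitch, jumping, supination and other behavior, then intermittently to 24 h and occasionally to 14 days; killed day 14, with heart, liver and kidneys inspected.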

[2] = Acute toxicity in ip dosed C57BL/6 mouse measured up to 14 days; format: organism-based; conditions: in vivo
Summary of the method: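 Healthy C57BL/6 mice (9–12 weeks, 18–22 g), fasted overnight, 10 per group (5 male, 5 female). Single i.p. dose, 1.0 to 500 mg/kg in 0.5% CMC-Na. Watched continuously for 2 h, intermittently over 24 h, then occasionally to day 14 for behaviour, deaths and delayed effects. Heart, liver and kidneys inspected at necropsy. LD50 derived graphically.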

MCF7 = experiment: Cytotoxicity against human MCF7 cells by MTT assay; format: functional, cell-based; summary of the method: as §1
A549 = experiment: Cytotoxicity against human A549 cells by MTT assay; format: functional, cell-based; summary of the method: as §1
A-375 = experiment: Cytotoxicity against human A375 cells by MTT assay; format: functional, cell-based; summary of the method: as §1
[3] = Antitumor activity against mouse Sarcoma 180 cells xenografted in mouse assessed as tumor inhibition at 0.63 mg/kg, ip qd for 7 days measured every 3 days for 21 days; format: functional; conditions: Sarcoma-180, ip, route intraperitoneal
U-251 = experiment: Cytotoxicity against human U251 cells by MTT assay; format: functional, cell-based; summary of the method: as §1
[4] = tested on: Lewis lung carcinoma cell line; experiment: Antitumor activity against mouse LLC cells xenografted in mouse assessed as tumor inhibition at 0.63 mg/kg, ip qd for 7 days measured every 3 days for 21 days; format: functional; conditions: route intraperitoneal
HeLa = experiment: Cytotoxicity against human HeLa cells by MTT assay; format: functional, cell-based; summary of the method: as §1
[5] = Antitumor activity against mouse Sarcoma 180 cells xenografted in mouse assessed as tumor inhibition at 2.5 mg/kg, ip qd for 7 days measured every 3 days for 21 days; format: functional; conditions: Sarcoma-180, ip, route intraperitoneal
[6] = tested on: Lewis lung carcinoma cell line; experiment: Antitumor activity against mouse LLC cells xenografted in mouse assessed as tumor inhibition at 2.5 mg/kg, ip qd for 7 days measured every 3 days for 21 days; format: functional; conditions: route intraperitoneal
[7] = tested on: Lewis lung carcinoma cell line; experiment: Antitumor activity against mouse LLC cells xenografted in mouse assessed as tumor inhibition at 40 mg/kg, ip qd for 7 days measured every 3 days for 21 days; format: functional; conditions: route intraperitoneal
[8] = Antitumor activity against mouse Sarcoma 180 cells xenografted in mouse assessed as tumor inhibition at 40 mg/kg, ip qd for 7 days measured every 3 days for 21 days; format: functional; conditions: Sarcoma-180, ip, route intraperitoneal
[9] = Antitumor activity against mouse Sarcoma 180 cells xenografted in mouse assessed as tumor inhibition at 30 mg/kg, ip qd for 7 days measured every 3 days for 21 days; conditions: Sarcoma-180, ip, read-out: INH
[10] = tested on: Lewis lung carcinoma cell line; experiment: Antitumor activity against mouse LLC cells xenografted in mouse assessed as tumor inhibition at 30 mg/kg, ip qd for 7 days measured every 3 days for 21 days; conditions: read-out: INH

| Structure (SMILES) | IC50 [1] [µM] | IC50 (786-0) [µM] | IC50 (KB) [µM] | IC50 (OS-RC-2) [µM] | IC50 (769-P) [µM] | IC50 (HepG2) [µM] | IC50 (HT-29) [µM] | IC50 (SCaBER) [µM] | IC50 (Bel-7402) [µM] | IC50 (BGC-823) [µM] | IC50 (CWR22R) [µM] | Activity (Mus musculus) | LD50 at 336 h [2] [mg/kg] | IC50 (MCF7) [µM] | IC50 (A549) [µM] | IC50 (A-375) [µM] | IC50 (U-251) [µM] | IC50 (HeLa) [µM] | also measured |
| --- | --- | --- | --- | --- | --- | --- | --- | --- | --- | --- | --- | --- | --- | --- | --- | --- | --- | --- | --- |
| Cc1c2c(cc[n+]1Cc1ccccc1)c1ccc(OCCCc3ccccc3)cc1n2CCCc1ccccc1.[Br-] | 1.5 | 2.2 | < 1.5 | 3.1 | 2.9 | 3.8 | 2 | 7.7 | 2 | 2.5 | 2.3 | Non-toxic | 3.75 | 6.6 | 3.3 | < 1.5 | 0.74 | 3.1 | inhibition in vivo at 0.63 mg/kg [3]: 46.1%; inhibition in vivo at 0.63 mg/kg [4]: 33.7% |
| CCn1c2cc(OCC(C)C)ccc2c2cc[n+](Cc3ccccc3)c(C)c21.[Br-] | 25.9 | 8.5 | < 1.7 | 10.6 | 5.2 | 9.6 | 4 | 34.1 | 3.2 | 10.6 |  | Non-toxic | 12.5 | 11.1 | 11.6 | 7.8 | 17.3 | 4.9 | inhibition in vivo at 2.5 mg/kg [5]: 44.2%; inhibition in vivo at 2.5 mg/kg [6]: 30% |
| CCn1c2cc(OCCCc3ccccc3)ccc2c2ccnc(C)c21 | 16.7 | 13.2 | 22.6 |  | 22.6 | 11.4 | 11.8 | 6.5 | 13.5 | 11.9 |  | Non-toxic | 200 | > 100 | 22.6 | 19.7 | 28 | 30.2 | inhibition in vivo at 40 mg/kg [7]: 21.7%; inhibition in vivo at 40 mg/kg [8]: 26% |
| CCn1c2cc(OCc3c(F)c(F)c(F)c(F)c3F)ccc2c2cc[n+](Cc3ccccc3)c(C)c21.[Br-] | 17.7 | 2.9 | 13.8 | 1.8 | 13 |  | 1.6 | 6.8 |  |  | < 1.4 | Non-toxic | 12.5 |  | 1.8 | 3.8 | 6.6 |  | inhibition in vivo at 2.5 mg/kg [5]: 36.9%; inhibition in vivo at 2.5 mg/kg [6]: 23.7% |
| O=P1(N(CCCl)CCCl)NCCCO1 (stereo not given) [CYCLOPHOSPHAMIDE ANHYDROUS] |  |  |  |  |  |  |  |  |  |  |  | Non-toxic |  |  |  |  |  |  | inhibition in vivo at 30 mg/kg [9]: 88.7%; inhibition in vivo at 30 mg/kg [10]: 85.6% |
| Cc1c2c(cc[n+]1Cc1ccccc1)c1ccc(OCC(C)C)cc1n2CC(C)C | 5.2 | 3.4 | < 1.5 | 8.3 | < 1.5 | 5.7 | 4.2 | 12.8 | 4.3 | 5.4 | 2.6 |  |  | 2.9 | 4.3 | 3.9 | 4.5 | 2.1 |  |
| CCn1c2cc(OCC(C)C)ccc2c2ccnc(C)c21 | 14.2 | 24.3 | 20.3 | 32 | 27 | 20.8 | 16.9 | 16.4 | 21.9 | 29.8 |  | Non-toxic | 200 | 13.2 | 30.3 |  | 44.6 | 23.3 | inhibition in vivo at 40 mg/kg [7]: 20.8%; inhibition in vivo at 40 mg/kg [8]: 27.8% |
| CCCCCCCCOc1ccc2c3cc[n+](Cc4ccccc4)c(C)c3n(CCCC)c2c1 | 2 | < 1.5 | < 1.5 | < 1.5 | < 1.5 | 2.7 | 3.2 | 4.6 | 0.86 | 3.7 | 2.9 |  |  | 4.1 | < 1.5 | < 1.5 | 2 | 4 |  |
